Source: ChEMBL document CHEMBL4011643, “Triaryl Benzimidazoles as a New Class of Antibacterial Agents against Resistant Pathogenic Microorganisms” (J Med Chem, 2017)
≈ marks a conversion by molar mass, not a printed value. Calls of active or inactive are those of the source.

Tests used:
[1] = test system: Acinetobacter baumannii; assay: Antibacterial activity against Acinetobacter baumannii AYE after 20 hrs in the presence of PMBN by broth microdilution method; format: functional
In short: (§1)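 Broth microdilution in Tryptic Soy Broth, done in triplicate. Growth was read as OD600 after 20 h. MIC is the lowest drug concentration giving OD600 below 0.1.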

[2] = test system: Acinetobacter baumannii; assay: Ratio of MIC for Acinetobacter baumannii ATCC 17978 in absence of Pa-beta-N to MIC for Acinetobacter baumannii ATCC 17978 in presence of Pa-beta-N; format: functional
In short: (§2)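 Both MICs were by TSB broth microdilution, with an OD600 <0.1 cutoff at 20 h.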

[3] = test system: Klebsiella pneumoniae; assay: Antibacterial activity against Klebsiella pneumoniae NCTC 13368 after 20 hrs in the presence of PMBN by broth microdilution method; format: functional; conditions: NCTC 13368, 20 h; in short: as §1
[4] = test system: Staphylococcus aureus; assay: Bactericidal activity against methicillin-resistant Staphylococcus aureus EMRSA-15 assessed as time required to kill bacteria by >6 log10CFU/ml at 4 times MIC by Miles Misra dilution method; format: functional
In short: (§3)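 Flasks of TSB inoculated at ~10^6 cfu/mL, compound added at 4 × MIC, shaken at 200 rpm and 37 °C. Samples taken at 1, 2, 4, 6 and 24 h and plated by Miles Misra dilution for CFU/mL. Bactericidal means a loss of >3 log CFU/mL. Three independent repeats, error bars SD.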

[5] = test system: Pseudomonas aeruginosa; assay: Antibacterial activity against Pseudomonas aeruginosa NCTC 13437 after 20 hrs in the presence of Pa-beta-N and magnesium ions by broth microdilution method; format: functional; conditions: NCTC 13437, 20 h; in short: as §1
[6] = Stabilization of FAM/TAMRA-labeled AT-rich DNA duplex (unknown origin) assessed as change in melting temperature at 5 uM by FRET-based assay
In short: (§4)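 FRET melting of a FAM/TAMRA-labelled AT-rich oligonucleotide, 400 nM working solution in 50 mM potassium, 50 mM cacodylate, pH 7.4. DNA was annealed at 85 °C for 6 min, then held at 25 °C for 5 h, and mixed 1:1 with sample. Fluorescence was read every 0.5 °C from 30 to 100 °C, with a 30 s hold per step. ΔTm is measured against the blank, in triplicate.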

[7] = test system: Acinetobacter baumannii; assay: Ratio of MIC for Acinetobacter baumannii AYE in absence of Pa-beta-N to MIC for Acinetobacter baumannii AYE in presence of Pa-beta-N; format: functional; in short: as §2
[8] = test system: Pseudomonas aeruginosa; assay: Antibacterial activity against Pseudomonas aeruginosa NCTC 13437 after 20 hrs by broth microdilution method; format: functional; conditions: NCTC 13437, 20 h; in short: as §1
[9] = test system: Enterococcus faecalis; assay: Bactericidal activity against vancomycin-resistant Enterococcus faecalis NCTC 12201 at 4 times MIC after 10 hrs by Miles Misra dilution method; format: functional
[10] = test system: Staphylococcus aureus; assay: Antibacterial activity against methicillin-resistant Staphylococcus aureus EMRSA-15 after 20 hrs by broth microdilution method; format: functional; conditions: EMRSA-15, 20 h
In short: (§5)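 Broth microdilution in Tryptic Soy Broth; growth read as OD600 after 20 h. MIC taken as the lowest drug concentration giving OD600 below 0.1. Run in triplicate.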

[11] = test system: Pseudomonas aeruginosa; assay: Antibacterial activity against Pseudomonas aeruginosa PAO1 after 20 hrs in the presence of Pa-beta-N and magnesium ions by broth microdilution method; format: functional; conditions: PAO1, 20 h; in short: as §1
[12] = test system: Klebsiella pneumoniae; assay: Ratio of MIC for Klebsiella pneumoniae M6 in absence of PMBN to MIC for Klebsiella pneumoniae M6 in presence of PMBN; format: functional
In short: (§6)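 Fold change: MIC without divided by MIC with 30 μg/mL PMBN. Both MICs were by TSB broth microdilution, with an OD600 <0.1 cutoff at 20 h.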

[13] = test system: Staphylococcus aureus; assay: Antibacterial activity against methicillin-resistant Staphylococcus aureus MRSA252 after 20 hrs by broth microdilution method; format: functional; conditions: MRSA252, 20 h; in short: as §5
[14] = test system: Klebsiella pneumoniae; assay: Ratio of MIC for Klebsiella pneumoniae NCTC 13368 in absence of PMBN to MIC for Klebsiella pneumoniae NCTC 13368 in presence of PMBN; format: functional; in short: as §6
[15] = test system: Acinetobacter baumannii; assay: Antibacterial activity against Acinetobacter baumannii AYE after 20 hrs in the presence of Pa-beta-N and magnesium ions by broth microdilution method; format: functional; in short: as §1
[16] = test system: Acinetobacter baumannii; assay: Ratio of MIC for Acinetobacter baumannii ATCC 17978 in absence of PMBN to MIC for Acinetobacter baumannii ATCC 17978 in presence of PMBN; format: functional; in short: as §6
[17] = test system: Enterococcus faecium; assay: Antibacterial activity against vancomycin-resistant Enterococcus faecium NCTC 12204 after 20 hrs by broth microdilution method; format: functional; conditions: NCTC 12204, 20 h; in short: as §5
[18] = Stabilization of FAM/TAMRA-labeled AT-rich DNA duplex (unknown origin) assessed as change in melting temperature at 1 uM by FRET-based assay; in short: as §4
[19] = test system: Klebsiella pneumoniae; assay: Antibacterial activity against Klebsiella pneumoniae NCTC 13368 after 20 hrs in the presence of Pa-beta-N and magnesium ions by broth microdilution method; format: functional; conditions: NCTC 13368, 20 h; in short: as §1
[20] = test system: Klebsiella pneumoniae; assay: Antibacterial activity against Klebsiella pneumoniae M6 after 20 hrs in the presence of Pa-beta-N and magnesium ions by broth microdilution method; format: functional; conditions: M6, 20 h; in short: as §1
[21] = test system: Klebsiella pneumoniae; assay: Antibacterial activity against Klebsiella pneumoniae NCTC 13368 after 20 hrs by broth microdilution method; format: functional; conditions: NCTC 13368, 20 h; in short: as §1
[22] = test system: Pseudomonas aeruginosa; assay: Ratio of MIC for Pseudomonas aeruginosa NCTC 13437 in absence of PMBN to MIC for Pseudomonas aeruginosa NCTC 13437 in presence of PMBN; format: functional; in short: as §6
[23] = test system: Pseudomonas aeruginosa; assay: Ratio of MIC for Pseudomonas aeruginosa PAO1 in absence of PMBN to MIC for Pseudomonas aeruginosa PAO1 in presence of PMBN; format: functional; in short: as §6
[24] = test system: Pseudomonas aeruginosa; assay: Ratio of MIC for Pseudomonas aeruginosa NCTC 13437 in absence of Pa-beta-N to MIC for Pseudomonas aeruginosa NCTC 13437 in presence of Pa-beta-N; format: functional; in short: as §2
[25] = test system: Enterococcus faecalis; assay: Antibacterial activity against vancomycin-resistant Enterococcus faecalis NCTC 12201 after 20 hrs by broth microdilution method; format: functional; conditions: NCTC 12201, 20 h; in short: as §5
[26] = test system: Staphylococcus aureus; assay: Antibacterial activity against methicillin-sensitive Staphylococcus aureus ATCC 9144 after 20 hrs by broth microdilution method; format: functional; conditions: ATCC 9144, 20 h; in short: as §1
[27] = test system: Staphylococcus aureus; assay: Bactericidal activity against methicillin-resistant Staphylococcus aureus EMRSA-15 at 4 times MIC after 10 hrs by Miles Misra dilution method; format: functional
[28] = test system: Enterococcus faecalis; assay: Antibacterial activity against vancomycin-sensitive Enterococcus faecalis NCTC 775 after 20 hrs by broth microdilution method; format: functional; conditions: NCTC 775, 20 h; in short: as §1
[29] = test system: Acinetobacter baumannii; assay: Antibacterial activity against Acinetobacter baumannii ATCC 17978 after 20 hrs in the presence of PMBN by broth microdilution method; format: functional; conditions: ATCC 17978, 20 h; in short: as §1
[30] = test system: Acinetobacter baumannii; assay: Ratio of MIC for Acinetobacter baumannii AYE in absence of PMBN to MIC for Acinetobacter baumannii AYE in presence of PMBN; format: functional; in short: as §6
[31] = test system: Acinetobacter baumannii; assay: Antibacterial activity against Acinetobacter baumannii AYE after 20 hrs by broth microdilution method; format: functional; in short: as §1
[32] = test system: Klebsiella pneumoniae; assay: Ratio of MIC for Klebsiella pneumoniae NCTC 13368 in absence of Pa-beta-N to MIC for Klebsiella pneumoniae NCTC 13368 in presence of Pa-beta-N; format: functional; in short: as §2
[33] = test system: Pseudomonas aeruginosa; assay: Antibacterial activity against Pseudomonas aeruginosa PAO1 after 20 hrs by broth microdilution method; format: functional; conditions: PAO1, 20 h; in short: as §1
[34] = test system: Klebsiella pneumoniae; assay: Ratio of MIC for Klebsiella pneumoniae M6 in absence of Pa-beta-N to MIC for Klebsiella pneumoniae M6 in presence of Pa-beta-N; format: functional; in short: as §2
[35] = test system: Enterococcus faecalis; assay: Bactericidal activity against vancomycin-resistant Enterococcus faecalis NCTC 12201 assessed as time required to kill bacteria by >6 log10CFU/ml at 4 times MIC by Miles Misra dilution method; format: functional; in short: as §3
[36] = test system: Klebsiella pneumoniae; assay: Antibacterial activity against Klebsiella pneumoniae M6 after 20 hrs by broth microdilution method; format: functional; conditions: M6, 20 h; in short: as §1
[37] = test system: Acinetobacter baumannii; assay: Antibacterial activity against Acinetobacter baumannii ATCC 17978 after 20 hrs in the presence of Pa-beta-N and magnesium ions by broth microdilution method; format: functional; conditions: ATCC 17978, 20 h; in short: as §1
[38] = test system: Pseudomonas aeruginosa; assay: Antibacterial activity against Pseudomonas aeruginosa NCTC 13437 after 20 hrs in the presence of PMBN by broth microdilution method; format: functional; conditions: NCTC 13437, 20 h; in short: as §1
[39] = test system: Klebsiella pneumoniae; assay: Antibacterial activity against Klebsiella pneumoniae M6 after 20 hrs in the presence of PMBN by broth microdilution method; format: functional; conditions: M6, 20 h; in short: as §1
[40] = Cytotoxicity against human HeLa cells assessed as cell viability at 25 uM after 24 hrs by MTT assay; format: cell-based; conditions: read-out: Activity
In short: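 HeLa cells, 10000 per well, were grown at 37 °C in 5% CO2 and allowed to settle for 24 h. Compound was then added in triplicate for 24 h of continuous exposure. Viability was read by MTT colorimetry, with absorbance at 570 nm.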

[41] = test system: Acinetobacter baumannii; assay: Antibacterial activity against Acinetobacter baumannii ATCC 17978 after 20 hrs by broth microdilution method; format: functional; conditions: ATCC 17978, 20 h; in short: as §1
[42] = test system: Pseudomonas aeruginosa; assay: Antibacterial activity against Pseudomonas aeruginosa PAO1 after 20 hrs in the presence of PMBN by broth microdilution method; format: functional; conditions: PAO1, 20 h; in short: as §1

Q: Which MIC [1] does the source give for `Cc1nc2ccc(C(=O)Nc3cccc(-c4ccc(-n5c(C)nc6cc(C(=O)NCCCCN(C)C)ccc65)nc4)c3)cc2[nH]1` here?
A: 8 µg/mL

Q: What about the Ratio [2] of the same molecule?
A: 2 - 4

Q: What about the MIC [3] of the same molecule?
A: 32 µg/mL

Q: What about the Time [4] of the same molecule?
A: 2 h

Q: What about the MIC [5] of the same molecule?
A: > 32 µg/mL

Q: What about the deltaTm [6] of the same molecule?
A: 0.6 °C

Q: And the Ratio [7]?
A: 2 - 4

Q: What about the MIC [8] of the same molecule?
A: > 32 µg/mL

Q: And the Activity [9]?
A: inactive

Q: And the MIC [10]?
A: 1 µg/mL (≈ 1.66 µM)

Q: What about the MIC [11] of the same molecule?
A: > 32 µg/mL

Q: And the Ratio [12]?
A: 4

Q: And the MIC [13]?
A: 2 µg/mL (≈ 3.33 µM)

Q: What about the Ratio [14] of the same molecule?
A: 4

Q: What about the MIC [15] of the same molecule?
A: 16 µg/mL

Q: And the Ratio [16]?
A: 2

Q: What about the MIC [17] of the same molecule?
A: ≤ 0.125 µg/mL

Q: What about the deltaTm [18] of the same molecule?
A: 0.3 °C

Q: What about the MIC [19] of the same molecule?
A: 32 µg/mL

Q: What about the MIC [20] of the same molecule?
A: 16 µg/mL

Q: And the MIC [21]?
A: > 32 µg/mL

Q: What about the Ratio [22] of the same molecule?
A: >16

Q: What about the Ratio [23] of the same molecule?
A: >16

Q: What about the Ratio [24] of the same molecule?
A: 2 - 4

Q: What about the MIC [25] of the same molecule?
A: 0.25 µg/mL (≈ 0.416 µM)

Q: And the MIC [26]?
A: 0.5 µg/mL (≈ 0.832 µM)

Q: What about the Activity [27] of the same molecule?
A: inactive

Q: And the MIC [28]?
A: 0.5 µg/mL (≈ 0.832 µM)

Q: And the MIC [29]?
A: 8 µg/mL

Q: What about the Ratio [30] of the same molecule?
A: 2

Q: What about the MIC [31] of the same molecule?
A: > 32 µg/mL

Q: What about the Ratio [32] of the same molecule?
A: 2 - 4

Q: And the MIC [33]?
A: > 32 µg/mL

Q: And the Ratio [34]?
A: >=4

Q: And the Time [35]?
A: 2 h

Q: What about the MIC [36] of the same molecule?
A: > 32 µg/mL

Q: And the MIC [37]?
A: 8 µg/mL

Q: And the MIC [38]?
A: 16 µg/mL

Q: What about the MIC [39] of the same molecule?
A: 16 µg/mL

Q: What about the viability at 24 h, 25 µM [40] of the same molecule?
A: > 98%

Q: What about the MIC [41] of the same molecule?
A: > 32 µg/mL

Q: What about the MIC [42] of the same molecule?
A: 16 µg/mL
